HKDC1 inhibitor – inhibitors of human hexokinase HKDC1. inhibition, % at 20 µM. recombinant HKDC1, G6PDH/diaphorase resazurin coupled fluorescence. 340,000 tested, 0.16% active. AID 493160;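 active = inhibition above about 35% when tested at 20 µM, limit read from the data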
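test system = in-house recombinant HK5 (HKDC1) enzyme | amount = HKDC1 at 5 µg/mL | control set = DMSO-enzyme wells negative, buffer-substituted wells positive | compound = one dose of 20 µM, 1% DMSO | schedule = reaction time 90 min, room temperature, protected from light | technique = resorufin fluorescence at 613 nm | reagent = glucose with 1 mM ATP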
H9c2 protect – protects H9c2 cardiomyocytes from peroxide injury; 360,000 tested, 0.63% active; protection from H2O2 cell death, % at 20 µM; AID 588492; H2O2 injury protection, ATPLite, 2 h;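 active = compounds giving at least 50% protection of heart cells from peroxide-induced death in the single-dose screen, raw or plate-pattern-corrected value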
PfG6PD inh – PfG6PD (Plasmodium falciparum) enzyme inhibition | PfGluPho enzyme, NADPH resazurin-diaphorase fluorescence | inhibition, % at 20 µM | 350,000 tested, 0.78% active | AID 504690;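 active = inhibition reaching at least a set limit at 20 µM in the primary screen, cut at about 59% in these data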
UCH37 inh – blocks the human deubiquitinase UCH37; Q9Y5K5; purified proteasome/UCH37, Ub-AMC cleavage fluorescence; inhibition, % (no concentration beside the values); 330,000 tested, 0.33% active; AID 588478;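 active = mean inhibition over replicate wells above about 20%, limit read from the data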
Target sequence (Q9Y5K5 whole entry, looked up): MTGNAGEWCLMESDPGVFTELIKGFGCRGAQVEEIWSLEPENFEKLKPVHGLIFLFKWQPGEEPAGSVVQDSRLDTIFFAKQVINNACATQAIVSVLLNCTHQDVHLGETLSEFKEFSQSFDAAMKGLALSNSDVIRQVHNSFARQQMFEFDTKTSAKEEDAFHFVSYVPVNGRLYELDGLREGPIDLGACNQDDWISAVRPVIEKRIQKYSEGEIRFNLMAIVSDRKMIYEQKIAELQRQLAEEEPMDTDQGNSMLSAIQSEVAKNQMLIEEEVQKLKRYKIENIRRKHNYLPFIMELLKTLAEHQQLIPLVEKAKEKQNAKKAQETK
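Material: Human UCH37 enzyme supplied as purified proteasome complex | Schedule: 30 min preincubation with enzyme, 25 min cleavage at room temperature | Detection: AMC fluorescence 355/460 nm | Measure: % inhibition of Ub-AMC cleavage fluorescence | Controls: Wells without proteasome as full block, compound-free enzyme plus substrate as uninhibited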
B2AR ag – agonists of human beta-2 adrenergic receptor inducing internalization | P07550 | Am2.2-beta2AR cells, FAP receptor internalization, flow cytometry | response, % (test concentration not listed) | 340,000 tested, 0.43% active | AID 504454;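 active = response above a set limit, near 3 SD of response in nonfluorescent compounds, cut at about 42% in these data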
Target sequence (P07550 whole entry, looked up): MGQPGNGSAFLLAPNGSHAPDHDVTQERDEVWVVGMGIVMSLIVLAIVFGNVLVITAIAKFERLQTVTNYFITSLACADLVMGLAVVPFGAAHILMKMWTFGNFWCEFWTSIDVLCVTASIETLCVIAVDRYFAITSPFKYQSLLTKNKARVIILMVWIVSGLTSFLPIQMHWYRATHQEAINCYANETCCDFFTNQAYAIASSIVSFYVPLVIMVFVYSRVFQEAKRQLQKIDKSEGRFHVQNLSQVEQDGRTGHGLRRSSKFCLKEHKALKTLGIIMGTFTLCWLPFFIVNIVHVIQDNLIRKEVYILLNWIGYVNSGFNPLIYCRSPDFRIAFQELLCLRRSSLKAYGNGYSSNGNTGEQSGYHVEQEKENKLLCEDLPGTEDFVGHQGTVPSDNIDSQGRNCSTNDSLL
aDG glyco act – alpha-DG glycosylation activation | Pro5-aDG cells, alpha-DG glycosylation AlphaScreen (IIH6); 0% Pro5, 100% B10-LARGE cell signal | activation, % at 10 µM | 360,000 tested, 0.22% active;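 active = activation of at least 8% versus controls, or a plate z-score of at least 8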;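 note: Pro5 are CHO cells carrying HIG-tagged alpha-DG that lacks glycosylation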
Each line names hits and unclear results; the compound was inactive in the other large screens. Shown are actives, neighbours in structure and some others; about 2.1% of the full set was active somewhere.

CC1CCCN(c2ccc([N+](=O)[O-])s2)C1 (stereo not given)	none
CCOC(=O)C(=NNc1ccc(C(C)=O)cc1)c1csc(Nc2ccccc2)n1	none (no result: HKDC1 inhibitor, H9c2 protect, PfG6PD inh, B2AR ag, aDG glyco act)
O=C(N/N=C/c1ccc([N+](=O)[O-])s1)c1ccncc1	aDG glyco act 12.1 (no result: UCH37 inh)
COc1ccc(C=NNC(=O)Cn2cnc3ccccc3c2=O)cc1OC	none (no result: HKDC1 inhibitor, H9c2 protect, PfG6PD inh, B2AR ag, aDG glyco act)
CCOC(=O)C1CCN(C(c2cc3c(C)ccc(C)c3[nH]c2=O)c2nnnn2C2CCCCC2)CC1 (stereo not given)	H9c2 protect 57
COc1cccc(/C=N/NC(=O)CSc2nnc(C)n2-c2ccccc2)c1O	H9c2 protect 80 (no result: UCH37 inh)
Cc1cc(C(=O)NN=Cc2cc(C(C)(C)C)ccc2O)n[nH]1	none (no result: HKDC1 inhibitor, H9c2 protect, PfG6PD inh, B2AR ag, aDG glyco act)
Cc1nn(Cc2ccc(F)cc2)c(Cl)c1C=NNC(=O)c1ccccc1	none (no result: HKDC1 inhibitor, H9c2 protect, PfG6PD inh, B2AR ag, aDG glyco act)
Cc1ccc(C(=O)Nc2nnc(-c3ccco3)o2)cc1	none
COc1ccc(CNCCc2ccc(Cl)cc2)cc1OCc1ccccc1	aDG glyco act 2.7
COc1ccc(-c2cc(C(=O)N3CCN(c4ccccn4)CC3)c3ccccc3n2)cc1	none
CC(C)(C)c1cnnn1-c1ccc(C(=O)CCl)cc1	B2AR ag 44.6
O=C(CSc1nnc(Cc2cccs2)n1CCc1ccccc1)N1CCCc2ccccc21	H9c2 protect 66.7
C[C@H](CO)N1C[C@H](C)[C@@H](CN(C)C(=O)Nc2ccccc2)Oc2ccc(NS(=O)(=O)c3cn(C)cn3)cc2C1=O	none
Cc1[nH]n(-c2ccccc2)c(=O)c1C=NNC(=O)c1ccc(O)cc1O	none (no result: HKDC1 inhibitor, H9c2 protect, PfG6PD inh, B2AR ag, aDG glyco act)
Cc1ccccc1CS(=O)(=O)c1nnc([C@H](CC(C)C)NC(=O)OC(C)(C)C)o1	B2AR ag 64.3
CC(=NO)c1cccc(N2Cc3ccccc3C2)c1	none (no result: HKDC1 inhibitor, H9c2 protect, PfG6PD inh, B2AR ag, aDG glyco act)
CCCN1CCc2c(sc(NC(=O)c3ccc(S(=O)(=O)N4CCCC4)cc3)c2C(N)=O)C1	none
Cc1cccc(-n2c(SCc3cc(=O)n4ccsc4n3)nc3ccccc3c2=O)c1	H9c2 protect 66.6
Cc1cc(C)cc(N(CCC#N)C(=O)COC(=O)Cn2[nH]c(=O)c3ccccc3c2=O)c1	H9c2 protect 77
COc1cc(-c2cc(C(=O)NCc3ccco3)c3ccccc3n2)cc(OC)c1OC	H9c2 protect 58.6
CC(=O)NCc1ccc(-c2csc(NC(=O)CCc3nc4ccccc4c(=O)[nH]3)n2)s1	H9c2 protect 89.9
Cc1nn(-c2ccccc2)c(C)c1C(=O)OCC(=O)N1c2ccccc2NC(=O)C1(C)C	H9c2 protect 99
CCN(CC)S(=O)(=O)c1cccc(C(=O)NN=Cc2ccc([N+](=O)[O-])o2)c1	none (no result: HKDC1 inhibitor, H9c2 protect, PfG6PD inh, B2AR ag, aDG glyco act)
Cc1c(Cl)cccc1NC(=O)CNC(=O)Cc1n[nH]c(=O)c2ccccc12	H9c2 protect 87.9
C=CCn1c(SCC(=O)c2ccc(O)c(O)c2)nnc1-c1cccc(C)c1	none
c1ccc(C2=NOC(c3nnc(-c4ccccc4)o3)C2)cc1 (stereo not given)	UCH37 inh 33.2
O=C(NN=C/C=C/c1ccco1)C(O)c1ccccc1 (stereo not given)	none (no result: HKDC1 inhibitor, H9c2 protect, PfG6PD inh, B2AR ag, aDG glyco act)
O=C(CN1CCCc2ccccc21)NN=Cc1ccc(F)cc1F	none (no result: HKDC1 inhibitor, H9c2 protect, PfG6PD inh, B2AR ag, aDG glyco act)
CCOc1ccccc1NC(=O)C(=O)N/N=C/c1cc(Br)ccc1O	H9c2 protect 57.2 (no result: UCH37 inh)
O=C(Nc1nnc(-c2ccco2)o1)c1ccc2ccccc2c1	H9c2 protect 64.4
Cc1onc(-c2ccccc2)c1C(=O)NN=Cc1cc(Br)c(Br)o1	none (no result: HKDC1 inhibitor, H9c2 protect, PfG6PD inh, B2AR ag, aDG glyco act)
CC1CC(C)CN(S(=O)(=O)c2ccc(C(=O)Nc3nnc(-c4cccs4)o3)cc2)C1 (stereo not given)	H9c2 protect 50.3
O=C1Nc2ccc(Br)cc2C1Cc1ccccc1F (stereo not given)	PfG6PD inh 88.5
CN(C1=C(NC(=O)c2ccccc2)C(=O)c2ccccc2C1=O)C1CCS(=O)(=O)C1 (stereo not given)	UCH37 inh 49 (no result: HKDC1 inhibitor, PfG6PD inh)
O=C(CNC(=O)c1[nH]cnc1C(=O)NC(c1ccccc1)c1ccccc1)OCc1ccccc1	H9c2 protect 58.0
O=C(CCc1nc2ccccc2c(=O)[nH]1)OCc1nnc(-c2ccccc2)o1	H9c2 protect 74.6
CSc1ccc(C=Nn2c(C)nnc2C)cc1	none (no result: HKDC1 inhibitor, H9c2 protect, PfG6PD inh, B2AR ag, aDG glyco act)
O=C(Cn1[nH]c(=O)c2ccccc2c1=O)OCC(=O)c1ccc(Br)cc1	none
N#Cc1cc(Oc2ccc3ccccc3c2)c(-n2nnc3ccccc32)cc1C#N	B2AR ag 48
CCCN(CC(=O)Nc1ccccc1C)C(=O)Cc1n[nH]c(=O)c2ccccc12	H9c2 protect 59.7
O=C1CC(c2ccc(O)c(O)c2)Oc2c1ccc(O)c2O (stereo not given)	none
CCC1CCCCN1CCCNC(=O)c1ccc2c(c1)NC(=O)CS2 (stereo not given)	none
O=C(O)/C=C/C(=O)c1ccc2c(c1)CCc1ccccc1-2	B2AR ag 95.8
COc1ccc(-n2c(C)c(C(C)=O)c3cc(OC(C)=O)ccc32)cc1	H9c2 protect 53.3
O=C(NN=Cc1cccs1)c1ccc2ccccc2c1	none (no result: HKDC1 inhibitor, H9c2 protect, PfG6PD inh, B2AR ag, aDG glyco act)
O=C(CCCN1C(=O)/C(=C/c2cccs2)SC1=S)NNC(=O)c1ccccc1O	H9c2 protect 60
CCCOc1ccc(-c2nn(-c3ccccc3)cc2/C=C2\SC(N)=NC2=O)cc1	none
CC(=NOc1nc(C)cc(C)n1)c1ccc(Br)cc1	none (no result: HKDC1 inhibitor, H9c2 protect, PfG6PD inh, B2AR ag, aDG glyco act)
O=C(NN=Cc1ccccc1)c1ccc(N2CCCC2=O)cc1	none (no result: HKDC1 inhibitor, H9c2 protect, PfG6PD inh, B2AR ag, aDG glyco act)
CC[C@@H](C)[C@H](NC(=O)OC(C)(C)C)c1nnc(S(=O)(=O)Cc2cc(C)ccc2C)o1	none
CN(C)CCNC(=O)c1onc(CSc2ccncc2)c1C(=O)NCCN(C)C	none
N#Cc1ccc(C=NNC(=O)c2cccc(S(=O)(=O)N3CCOCC3)c2)cc1	none (no result: HKDC1 inhibitor, H9c2 protect, PfG6PD inh, B2AR ag, aDG glyco act)
CC(OC(=O)Cn1[nH]c(=O)c2ccccc2c1=O)C(=O)Nc1cccc(Cl)c1 (stereo not given)	H9c2 protect 59
O=C(Cc1n[nH]c(=O)c2ccccc12)NCc1ccc(Cl)cc1	H9c2 protect 67.1
CCC(C)Sc1nc2c(cnn2-c2ccc(C)cc2)c(=O)[nH]1 (stereo not given)	none
CC(=O)Nc1cccc(C(C)=NNC(=S)NC(C)C)c1	none (no result: HKDC1 inhibitor, H9c2 protect, PfG6PD inh, B2AR ag, aDG glyco act)
COc1ccc(Cc2nnc(N/N=C/c3ccc(O)cc3O)[nH]c2=O)cc1OC	H9c2 protect 51.9 (no result: UCH37 inh)
O=c1c2ccccc2nc(SCc2cn3ccsc3n2)n1-c1ccccc1	none
C=CCn1c(SCC(=O)c2ccc(O)c(O)c2)nnc1-c1cccc(Cl)c1	H9c2 protect 54.6
COc1ccc(-c2cc(=O)oc3c(C)c(O)c(CN(C)C)cc23)cc1	H9c2 protect 70
CC(=NNc1ccc(F)cc1)c1ccc(Cl)s1	none (no result: HKDC1 inhibitor, H9c2 protect, PfG6PD inh, B2AR ag, aDG glyco act)
Cc1ccc(C(=O)N/N=C/c2ccc([N+](=O)[O-])s2)cc1	aDG glyco act 12.7 (no result: UCH37 inh)
COc1ccc(-c2ccc3c(c2)S(=O)(=O)c2cccc(C(=O)N4CCN(c5ccccn5)CC4)c2C3=O)cc1OC	H9c2 protect 87.9 (no result: HKDC1 inhibitor, UCH37 inh, B2AR ag)
Cc1cccc(-c2nc3c(c(SCC(=O)N4CCOCC4)n2)Cc2c(CO)cnc(C)c2O3)c1	H9c2 protect 51.0

Assay outcomes from PubChem BioAssay.
